Hits are enriched below; roughly 2.5% of the tested compounds scored in any of these assays.
TCR CD3 inh: blocks the human TCR-CD3 interaction | TAMRA-labeled TCR probe fluorescence, biochemical | inhibition, % at 9.4 µM | hit rate 0.37% among 360,000 | AID 651800; in the data active = inhibition above about 19%;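 note: recombinant mutant TCR 2C K166C tagged with TAMRA read by polarization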
HTRA1 inh: HTRA1 (human) protease inhibition. recombinant HTRA1, FP-rhodamine activity-based probe, fluorescence polarization. inhibition, % at 5.96 µM. hit rate 0.5% among 340,000. AID 504803; in the data active = inhibition above about 36%
PRMT1 FP inh: blocks human protein arginine methyltransferase 1. Q99873. recombinant PRMT1, activity-based probe fluorescence polarization. inhibition, % at 2.79 µM. hit rate 1.3% among 370,000. AID 652257;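 active = inhibition above about 21% made by adding two undisclosed values, limit read from the data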
mABHD4 FP: inhibits mouse alpha/beta hydrolase domain 4; purified mABHD4, FP-Rh probe fluorescence polarization; inhibition, % at 8.92 µM; AID 720543; hit rate 0.54% among 370,000;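 active = inhibition exceeding the mean over every tested compound plus 3 SD, cut at about 30% in these data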
Target sequence (Q8VD66 whole entry, looked up, the tested form may be a part): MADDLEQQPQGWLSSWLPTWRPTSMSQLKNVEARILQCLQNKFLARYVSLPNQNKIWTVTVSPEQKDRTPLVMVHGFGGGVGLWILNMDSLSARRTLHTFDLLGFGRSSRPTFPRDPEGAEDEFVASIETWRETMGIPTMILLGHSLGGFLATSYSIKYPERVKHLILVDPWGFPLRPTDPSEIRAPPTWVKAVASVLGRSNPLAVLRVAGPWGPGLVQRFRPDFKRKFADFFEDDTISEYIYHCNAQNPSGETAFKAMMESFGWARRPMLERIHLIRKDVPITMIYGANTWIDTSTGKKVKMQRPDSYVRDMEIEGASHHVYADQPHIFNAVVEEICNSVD
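system = mouse ABHD4 enzyme, wild type | medium = HEPES pH 7.0, NaCl, Pluronic buffer | also added = FP-Rh probe | incubation = Enzyme–compound pre-incubation 45 min, then probe 60 min, both 25 °C | technique = fluorescence polarization, excitation 525 nm, emission 598 nm, BODIPY TMR filters | controls = S159A mutant high control, sample median low control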
SIAE inh: blocks human sialic acid acetylesterase; hit rate 0.69% among 370,000; Q9HAT2; SIAE FP-Rh probe binding, fluorescence polarization; inhibition, % at 9.66 µM;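 active = inhibition above a cutoff: mean of compounds within the control limits plus 3 SD of those, cut at about 17% in these data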
PRMT1 confirm: PRMT1 (human) inhibition, FP confirmation. shares compounds with PRMT1 FP inh. recombinant His-PRMT1, activity-based probe fluorescence polarization. inhibition, % at 2.79 µM. hit rate 42% among 3,300;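 active = mean inhibition across replicates above the hit cutoff derived for the earlier primary screen, cut at about 22% in these data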
A number is an active result; n = inactive; x = not tested or not shown.

SMILES	TCR CD3 inh	HTRA1 inh	PRMT1 FP inh	mABHD4 FP	SIAE inh	PRMT1 confirm
COC(=O)[C@]12C[C@H](CC(=O)NCC3CCCCC3)C(=O)N(CCC3=CCCCC3)C1=C[C@H](C(C)C)O[C@@H]2C1CC1	x	x	n	n	n	x
c1coc(-c2nc3c([nH]2)CCc2nonc2-3)c1	n	n	71.7	n	n	n
Cc1ccc(S(=O)(=O)n2nc(-c3ccco3)nc2SCc2ccccc2)cc1	n	n	25	n	n	n
CCNc1cccc2c1C(=O)N(C)C2=O	n	n	44	n	n	46
CCN1CCCCC(NC(=O)c2ccc(F)c(F)c2)C1=O (centres undefined)	x	x	n	n	n	x
COC(=O)C(C(=O)OC)[C@H]1C=C[C@@H](C(=O)NS(=O)(=O)c2ccc(C)cc2)N(C(C)=O)C1	x	x	n	n	n	x
COc1ccc(-c2onc3ccc(Cl)cc23)cc1	n	n	30	n	n	n
O=C(/C=C/c1ccco1)Nc1ccccc1C(=O)Nc1cccc(C(=O)O)c1	n	n	25	n	n	n
C=CCc1cccc2cc(C(=O)Nc3ccccc3C(=O)O)c(=O)oc12	n	x	36	n	n	n
COc1ccc(S[C@]2(C(=O)N3CCCC3)CC(=O)N(c3ccc4c(ccn4C)c3)[C@@H]2c2ccc(OC)cc2)cc1	x	x	n	n	n	x
O=C(CNS(=O)(=O)c1cccs1)N1CCN(c2ncccn2)CC1	x	x	n	n	n	x
O=c1c2ccccc2sn1-c1ccc(S(=O)(=O)N2CCCCC2)cc1	n	n	43	n	n	63
Oc1ccc(C(=S)N2CCN(Cc3ccccc3)CC2)cc1	n	n	38	n	n	54
CSS(=O)(=O)c1cccc2cccnc12	n	x	92	n	n	96
COc1ccc(-c2sc3ccc(OC)cc3c2C#CCCO)cc1	x	n	x	x	x	x
CN(C)CCCN(C(=O)CCOc1ccccc1)c1nc2c(F)cccc2s1	n	n	31	n	n	n
O=C1C(=C2CCCCC2)SC(=S)N1Cc1ccco1	n	n	44	n	n	39
O=C(CN1CCN(S(=O)(=O)c2ccc(F)cc2)CC1)c1ccc(O)c(O)c1	n	n	n	n	n	x
Cc1ccc(C)c(NC(=O)C2C3C=CC(O3)C2C(=O)O)c1 (centres undefined)	n	n	79	n	n	38
Cc1cc(=S)nc(-c2ccccn2)[nH]1	n	n	33	n	n	n
CC(=O)Nc1c(O)nc(SCC(=O)Nc2ccc(C(C)=O)cc2)[nH]c1=O	n	n	59	n	n	n
NS(=O)(=O)c1ccc(NC2=CC(c3ccc([N+](=O)[O-])cc3)N(c3ccc(S(N)(=O)=O)cc3)C2=O)cc1 (centres undefined)	n	n	27	n	n	n
COC(=O)c1ccccc1NC(=O)N1CSC[C@H]1C(=O)OC	n	n	30	n	n	48
O=C(NC1CCCCCC1)c1ccc(Br)o1	n	n	n	n	n	x
COc1ccc2cc(C3CC(c4ccco4)=NN3S(C)(=O)=O)c(Cl)nc2c1 (centres undefined)	n	n	25.4	n	n	n
SMILES	TCR CD3 inh	HTRA1 inh	PRMT1 FP inh	mABHD4 FP	SIAE inh	PRMT1 confirm
N=c1c2c(-c3ccccc3)c(-c3ccccc3)n(CCc3ccccc3)c2ncn1C1CCC(O)CC1 (centres undefined)	x	x	n	n	n	x
CCN(CC)C(C)C(=O)Nc1c2c(cc3c1CCC3)CCC2 (centres undefined)	n	n	n	n	n	x
Clc1ccc([C@H]2OC[C@@]3(CNCC4CC4)CS[C@H](c4ccc(Cl)cc4)N23)cc1	x	x	n	n	n	x
Clc1ccc([C@H]2OC[C@@]3(CNCc4ccccn4)CS[C@H](c4ccc(Cl)cc4)N23)cc1	x	x	n	n	n	x
COc1cc(CNC(C)c2ccccc2)cc(Br)c1OCc1ccccc1 (centres undefined)	n	n	n	n	n	x
CC(C)(C)C(=O)Nc1ccc(C(=O)N/N=C/c2ccccc2OC(=O)c2ccccc2)cc1	n	n	n	n	n	x
COC(=O)C1CSC2c3ccccc3C(=O)N12 (centres undefined)	n	n	32	n	n	n
CCOC(=O)CCS(=O)(=O)c1nc(-c2ccccc2)cc(C(F)(F)F)n1	x	n	x	x	x	x
COc1ccc(CC(=O)NC2CCCCN(Cc3ccc(Cl)cc3)C2=O)cc1OC (centres undefined)	x	x	n	n	n	x
Oc1ccc(CCc2ccccc2)c2cccnc12	x	x	n	n	n	x
O=c1[nH]c(-[n+]2ccccc2)c(/C=N/NC([S-])=Nc2ccccc2)s1	n	n	50.5	n	n	n
CC(=O)Nc1c(O)nc(SCC(=O)Nc2c(C)cccc2C)[nH]c1=O	n	n	57	n	n	25
Cc1ccc(NC(=O)Cn2nnc(-c3ccncc3)n2)cc1C	x	x	n	n	n	x
c1ccc2c(c1)Nc1nccnc1S2	n	n	49	n	n	47
O=C(O)CCc1ccc(-c2ccccc2)n1-c1cccc(C(=O)O)c1	n	n	n	n	n	x
COC(=O)C1=NN(C(=O)c2ccc(Br)cc2)C(O)(C(C)(C)C)C1 (centres undefined)	n	n	n	n	n	x
O=C(O)C(Cc1ccccc1)N1C(=O)C=CC1=O (centres undefined)	n	n	52	n	n	64
Cn1cnnc1SCc1ccc(-c2ccc(Br)cc2)o1	n	n	30	n	n	n
C=CCN=C1NN=C(c2cc(C)n(CCOC)c2C)CS1	n	n	n	n	n	x
O=C(O)CSc1nnc(C2CC2)n1-c1ccccc1	n	n	n	n	n	x
Cc1cccc(N2C(=O)CC(Sc3ccccc3C(=O)O)C2=O)c1 (centres undefined)	n	n	60	n	n	22
C=CCOC/C=C/C#CCN(Cc1ccc(OC)cc1OC)C(=O)Nc1ccccc1	x	x	n	n	n	x
C=CCn1c(SCC(=O)Nc2cc(C)on2)nnc1-c1ccccc1OC	n	n	n	n	n	x
Oc1ccccc1C=Nc1cccc2ccccc12	n	n	n	n	n	x
O=C1CN(/N=C/c2ccc([N+](=O)[O-])o2)C(=O)N1	n	x	30	n	n	n
CCCSc1nnc(NC(=O)c2sc3nc(-c4cccs4)ccc3c2N)s1	n	n	28	n	n	n
O=[N+]([O-])c1ccccc1S(=O)(=O)NC1CCCCCCC1	n	n	n	n	n	x
CCO/C=C1\SC(=S)N(c2ccc(Cl)cc2)C1=O	n	n	n	n	n	x
CN(C)c1ncnc2c1NC1=C(S2)C(=NCCCC(=O)O)CC(C)(C)C1	n	n	n	n	n	x

Source: PubChem BioAssay
